The source made the active and inactive calls. The calls are words filed in the database; no cut-off is given here.
Tests used:
[1] = Cytotoxicity against human TE1 cells assessed as growth inhibition after 72 hrs by CCK8 assay; assay type: functional, cell-based, TE-1
In short: (§1)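 Exponentially growing cells were trypsinized and seeded at 2 × 10^4 cells/mL (100 µL/well). After 24 h, medium was replaced with compound at 0.5–256 µM (twofold steps). Plates were incubated 72 h at 37 °C, 5% CO2, then with CCK-8 for 4 h. A450 was read. Three independent runs; IC50 given as mean and SD.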

[2] = Cytotoxicity against human MCF7 cells assessed as growth inhibition after 72 hrs by CCK8 assay; assay type: functional, cell-based; in short: as §1
[3] = Cytotoxicity against human SW780 cells assessed as growth inhibition after 72 hrs by CCK8 assay; assay type: functional, cell-based; in short: as §1
[4] = Cytotoxicity against human MGC803 cells assessed as growth inhibition after 72 hrs by CCK8 assay; assay type: functional, cell-based, MGC-803; in short: as §1
[5] = Cytotoxicity against human HL-7702 cells assessed as growth inhibition after 72 hrs by CCK8 assay; assay type: toxicity, cell-based, L02; conditions: for IC50 at 72 h: human, HL-7702 cells; in short: as §1
[6] = Cytotoxicity against human GES-1 cells assessed as growth inhibition after 72 hrs by CCK8 assay; assay type: toxicity, cell-based, GES1; conditions: for IC50 at 72 h: human, GES-1 cells; in short: as §1
MGC-803 [7] = experiment: Induction of morphological changes in human MGC803 cells assessed as cell rounding up at 5 to 20 uM after 24 hrs by Hoechst 33258 staining based confocal microscopic analysis; assay type: functional
In short: (§2)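 MGC-803 cells grown on glass slides to about 70% confluence, treated 24 h at 0, 5, 10, 20 µM. PBS-washed, stained 20 min in dark with 10 µg/mL Hoechst 33258 containing 0.1% Triton X-100, washed, mounted, imaged by laser scanning confocal microscopy. Cell morphology also viewed by inverted microscope.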

MGC-803 [8] = experiment: Induction of morphological changes in human MGC803 cells assessed as cell debris at 5 to 20 uM after 24 hrs by Hoechst 33258 staining based confocal microscopic analysis; assay type: functional; in short: as §2
MGC-803 [9] = experiment: Induction of morphological changes in human MGC803 cells assessed as chromatin condensation at 5 to 20 uM after 24 hrs by Hoechst 33258 staining based confocal microscopic analysis; assay type: functional, cell-based; in short: as §2
MGC-803 [10] = experiment: Induction of morphological changes in human MGC803 cells assessed as nuclear condensation at 5 to 20 uM after 24 hrs by Hoechst 33258 staining based confocal microscopic analysis; assay type: functional, cell-based; in short: as §2
MGC-803 [11] = experiment: Induction of morphological changes in human MGC803 cells assessed as nuclear fragmentation at 5 to 20 uM after 24 hrs by Hoechst 33258 staining based confocal microscopic analysis; assay type: functional, cell-based; in short: as §2
[12] = Cell cycle arrest in human MGC803 cells assessed as accumulation at G0/G1 phase at 5 uM after 24 hrs by propidium iodide staining based flow cytometry (reference value: 54.77%); assay type: functional; conditions: MGC-803
[13] = Cell cycle arrest in human MGC803 cells assessed as accumulation at S phase at 5 uM after 24 hrs by propidium iodide staining based flow cytometry (reference value: 21.32%); assay type: functional; conditions: MGC-803
[14] = Cell cycle arrest in human MGC803 cells assessed as accumulation at G2/M phase at 5 uM after 24 hrs by propidium iodide staining based flow cytometry (reference value: 20.66%); assay type: functional; conditions: MGC-803
[15] = Cell cycle arrest in human MGC803 cells assessed as accumulation at G0/G1 phase at 10 uM after 24 hrs by propidium iodide staining based flow cytometry (reference value: 54.77%); assay type: functional; conditions: MGC-803
[16] = Cell cycle arrest in human MGC803 cells assessed as accumulation at S phase at 10 uM after 24 hrs by propidium iodide staining based flow cytometry (reference value: 21.32%); assay type: functional; conditions: MGC-803
[17] = Cell cycle arrest in human MGC803 cells assessed as accumulation at G2/M phase at 10 uM after 24 hrs by propidium iodide staining based flow cytometry (reference value: 20.66%); assay type: functional; conditions: MGC-803
[18] = Cell cycle arrest in human MGC803 cells assessed as accumulation at G0/G1 phase at 20 uM after 24 hrs by propidium iodide staining based flow cytometry (reference value: 54.77%); assay type: functional; conditions: MGC-803
[19] = Cell cycle arrest in human MGC803 cells assessed as accumulation at S phase at 20 uM after 24 hrs by propidium iodide staining based flow cytometry (reference value: 21.32%); assay type: functional; conditions: MGC-803
[20] = Cell cycle arrest in human MGC803 cells assessed as accumulation at G2/M phase at 20 uM after 24 hrs by propidium iodide staining based flow cytometry (reference value: 20.66%); assay type: functional; conditions: MGC-803
[21] = Cell cycle arrest in human MGC803 cells assessed as accumulation at G2/M phase after 24 hrs by propidium iodide staining based flow cytometry; assay type: functional; conditions: MGC-803
MGC-803 [22] = experiment: Induction of apoptosis in human MGC803 cells after 24 hrs by Annexin-V FITC/propidium iodide staining based flow cytometry; assay type: functional, cell-based
MGC-803 [23] = experiment: Induction of apoptosis in human MGC803 cells assessed as early apoptotic cells at 5 uM after 24 hrs by Annexin-V FITC/propidium iodide staining based flow cytometry (reference value: 0.9 +/- 0.3%); assay type: functional
MGC-803 [24] = experiment: Induction of apoptosis in human MGC803 cells assessed as late apoptotic cells at 5 uM after 24 hrs by Annexin-V FITC/propidium iodide staining based flow cytometry (reference value: 0.4 +/- 0.5%); assay type: functional
MGC-803 [25] = experiment: Induction of apoptosis in human MGC803 cells assessed as early apoptotic cells at 10 uM after 24 hrs by Annexin-V FITC/propidium iodide staining based flow cytometry (reference value: 0.9 +/- 0.3%); assay type: functional
MGC-803 [26] = experiment: Induction of apoptosis in human MGC803 cells assessed as late apoptotic cells at 10 uM after 24 hrs by Annexin-V FITC/propidium iodide staining based flow cytometry (reference value: 0.4 +/- 0.5%); assay type: functional
MGC-803 [27] = experiment: Induction of apoptosis in human MGC803 cells assessed as early apoptotic cells at 20 uM after 24 hrs by Annexin-V FITC/propidium iodide staining based flow cytometry (reference value: 0.9 +/- 0.3%); assay type: functional
MGC-803 [28] = experiment: Induction of apoptosis in human MGC803 cells assessed as late apoptotic cells at 20 uM after 24 hrs by Annexin-V FITC/propidium iodide staining based flow cytometry (reference value: 0.4 +/- 0.5%); assay type: functional
MGC-803 [29] = experiment: Induction of ROS generation in human MGC803 cells at 5 uM after 24 hrs by DCFH-DA staining based flow cytometry (reference value: 2.84%); assay type: functional
In short: (§3)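 MGC-803 cells exposed to 0, 5, 10, 20 µM for 24 h, collected, then loaded with DCFH-DA (10 µM) for 30 min at 37 °C. Washed three times in serum-free medium; DCF green fluorescence quantified by flow cytometry as percent fluorescent cells.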

MGC-803 [30] = experiment: Induction of ROS generation in human MGC803 cells at 10 uM after 24 hrs by DCFH-DA staining based flow cytometry (reference value: 2.84%); assay type: functional; in short: as §3
MGC-803 [31] = experiment: Induction of ROS generation in human MGC803 cells at 20 uM after 24 hrs by DCFH-DA staining based flow cytometry (reference value: 2.84%); assay type: functional; in short: as §3
MGC-803 [32] = experiment: Induction of ROS generation in human MGC803 cells after 24 hrs by DCFH-DA staining based flow cytometry; assay type: functional, cell-based; in short: as §3
MGC-803 [33] = experiment: Inhibition of LSD1 expression in human MGC803 cells after 24 hrs by Western blot method; assay type: functional, cell-based
In short: (§4)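 Cells given 0, 5, 10, 20 µM for 24 h, lysed 30 min in RIPA buffer (50 mM Tris-HCl pH 7.5, 150 mM NaCl, detergents) with protease inhibitors. Cleared lysate protein measured by BCA, resolved by SDS-PAGE, moved to nitrocellulose. Membranes blocked in 5% milk, probed with primary antibodies overnight at 4 °C, then secondary (1:5000) 2 h. ECL detection.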

MGC-803 [34] = experiment: Induction of apoptosis in human MGC803 cells assessed as activation of Bax protein expression at 5 to 20 uM after 24 hrs by Western blot method; assay type: functional, cell-based; in short: as §4
MGC-803 [35] = experiment: Induction of apoptosis in human MGC803 cells assessed as inhibition of Bcl2 protein expression at 5 to 20 uM after 24 hrs by Western blot method; assay type: functional, cell-based; in short: as §4
MGC-803 [36] = experiment: Induction of apoptosis in human MGC803 cells assessed as inhibition of Mcl1 protein expression at 5 to 20 uM after 24 hrs by Western blot method; assay type: functional, cell-based; in short: as §4
MGC-803 [37] = experiment: Induction of apoptosis in human MGC803 cells assessed as increase in PARP cleavage at 5 to 20 uM after 24 hrs by Western blot method; assay type: functional, cell-based; in short: as §4
MGC-803 [38] = experiment: Induction of apoptosis in human MGC803 cells assessed as increase in caspase-8 cleavage at 5 to 20 uM after 24 hrs by Western blot method; assay type: functional, cell-based; in short: as §4
MGC-803 [39] = experiment: Induction of apoptosis in human MGC803 cells assessed as increase in caspase-9 cleavage at 5 to 20 uM after 24 hrs by Western blot method; assay type: functional, cell-based; in short: as §4
MGC-803 [40] = experiment: Induction of apoptosis in human MGC803 cells assessed as increase in caspase-3 protein expression at 5 to 20 uM after 24 hrs by Western blot method; assay type: functional, cell-based; in short: as §4
MGC-803 [41] = experiment: Induction of apoptosis in human MGC803 cells assessed as increase in caspase-6 protein expression at 5 to 20 uM after 24 hrs by Western blot method; assay type: functional, cell-based; in short: as §4
MGC-803 [42] = experiment: Induction of apoptosis in human MGC803 cells assessed as increase in caspase-7 protein expression at 5 to 20 uM after 24 hrs by Western blot method; assay type: functional, cell-based; in short: as §4
MGC-803 [43] = experiment: Anti-migratory activity against human MGC803 cells after 24 hrs by Hoechst 33258 staining based transwell assay; assay type: functional, cell-based
In short: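 MGC-803 cells, 10,000 per upper chamber in 100 µL medium with 1% FBS plus compound (0, 2, 4, 8 µM). Lower chamber held medium with 20% FBS as chemoattractant. After 24 h, chambers PBS-washed, cells stained with Hoechst 33258 (10 µg/mL), migrated cells counted by high content screening.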

[44] = Homo sapiens, TE-1, 72 h, read-out: IC50
[45] = Homo sapiens, MCF7, 72 h, read-out: IC50
[46] = Homo sapiens, SW780, 72 h, read-out: IC50
[47] = Homo sapiens, MGC-803, 72 h, read-out: IC50

O=C(Cn1cc(CN2C(=O)C(=O)c3c(Cl)ccc(Cl)c32)nn1)OC1CCCCC1
IC50 [1, 44]: 14.2 µM | IC50 [2, 45]: 18.9 µM | IC50 [3, 46]: 25.2 µM | IC50 [4, 47]: 9.78 µM | IC50 at 72 h [5]: 40.3 µM | IC50 at 72 h [6]: 36 µM | Activity (MGC-803 [7]): Active | Activity (MGC-803 [8]): Active | Activity (MGC-803 [9]): Active | Activity (MGC-803 [10]): Active | Activity (MGC-803 [11]): Active | Activity [12]: 48.7% | Activity [13]: 21.5% | Activity [14]: 24.1% | Activity [15]: 40.3% | Activity [16]: 24% | Activity [17]: 28.7% | Activity [18]: 34.8% | Activity [19]: 23.5% | Activity [20]: 32.3% | Activity [21]: Dose-dependent effect | Activity (MGC-803 [22]): Dose-dependent effect | Activity (MGC-803 [23]): 7.8% | Activity (MGC-803 [24]): 5% | Activity (MGC-803 [25]): 10.3% | Activity (MGC-803 [26]): 5.7% | Activity (MGC-803 [27]): 18% | Activity (MGC-803 [28]): 4.5% | Activity (MGC-803 [29]): 6.04% | Activity (MGC-803 [30]): 10.3% | Activity (MGC-803 [31]): 19.3% | Activity (MGC-803 [32]): Dose-dependent effect | inhibition (MGC-803 [33]): Dose-dependent effect | Activity (MGC-803 [34]): Active | inhibition (MGC-803 [35]): Active | inhibition (MGC-803 [36]): Active | Activity (MGC-803 [37]): Active | Activity (MGC-803 [38]): Active | Activity (MGC-803 [39]): Active | Activity (MGC-803 [40]): Active | Activity (MGC-803 [41]): Active | Activity (MGC-803 [42]): Active | Activity (MGC-803 [43]): Dose-dependent effect

O=C(Cn1cc(CN2C(=O)C(=O)c3c(Cl)ccc(Cl)c32)nn1)Nc1ccccc1
IC50 [1, 44]: 30.6 µM | IC50 [2, 45]: 38.5 µM | IC50 [3, 46]: 27 µM | IC50 [4, 47]: 17.5 µM | IC50 at 72 h [5]: 24.9 µM | IC50 at 72 h [6]: 24.9 µM

O=C1C(=O)N(Cc2cn(CC(=O)N3CCNCC3)nn2)c2c(Cl)ccc(Cl)c21
IC50 ([1]; te-1): Nd(Insoluble) | IC50 ([2]; mcf7): Nd(Insoluble) | IC50 ([3]; sw780): Nd(Insoluble) | IC50 ([4]; mgc-803): Nd(Insoluble) | IC50 ([5]; l02): Nd(Insoluble) | IC50 ([6]; ges1): Nd(Insoluble)
